According to ChEMBL document CHEMBL1155047, “Isolation, structure, and antibacterial activity of phaeosphenone from a Phaeosphaeria sp. discovered by antisense strategy” (J Nat Prod, 2008):
Converted amounts (≈) assume the structure as drawn. The source made the active and inactive calls. The calls are words filed in the database; no cut-off is given here.

Tests used:
Staphylococcus aureus [1] = experiment: Inhibition of Staphylococcus aureus RNA synthesis; assay type: functional, organism-based
How it was run: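 Mid-log S. aureus (A600 0.5–0.6) is exposed to increasing compound concentrations for 20 min at 37 °C with 1 µCi/mL 5,6-[3H]uracil. The reaction is stopped with 10% trichloroacetic acid, and cells are collected on glass-fibre filters. Incorporated label is counted by scintillation.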

Enterococcus faecalis = experiment: Antimicrobial activity against vancomycin-sensitive and macrolide-resistant Enterococcus faecalis CL8516; assay type: functional
How it was run: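 Broth microdilution MIC under NCCLS guidelines in cation-adjusted Mueller Hinton broth unless stated otherwise; inoculum 10^5 CFU/mL; 2-fold serial compound dilutions in growth medium; 37 °C for 20 h. MIC read as lowest concentration preventing visible growth; a value for 80% growth inhibition also reported.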

Streptococcus pneumoniae [2] = experiment: Antimicrobial activity against penicillin, quinoline and macrolide-sensitive Streptococcus pneumoniae CL2883 in isosensitet medium; assay type: functional
How it was run: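 Pneumococcal broth MIC run in Isosensitest medium with 2-fold serial compound dilutions, 37 °C for 20 h. The reading is the lowest concentration with no visible growth.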

Streptococcus pneumoniae [3] = experiment: Antimicrobial activity against penicillin, quinoline and macrolide-sensitive Streptococcus pneumoniae CL2883 in CAMHB and 2.5 % lysed horse serum medium; assay type: functional; conditions: in the assay text read “lysed horse blood” for “lysed horse serum”
How it was run: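 Broth MIC with 2-fold serial dilution in cation-adjusted Mueller Hinton broth plus 2.5% lysed horse blood, incubated 20 h at 37 °C, NCCLS guidelines. Endpoint is no visible growth.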

Staphylococcus aureus [4] = experiment: Antimicrobial activity against methicillin-sensitive Staphylococcus aureus MB2865 in presence of human serum; assay type: functional
Staphylococcus aureus [5] = experiment: Antimicrobial activity against methicillin-sensitive Staphylococcus aureus MB2865; assay type: functional
How it was run: (§1)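 Broth microdilution under NCCLS guidelines, with 2-fold serial compound dilutions. Cells are incubated at 37 °C for 20 h. MIC is the lowest concentration that prevents visible growth. The concentration giving 80% growth inhibition is also reported.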

Staphylococcus aureus [6] = experiment: Antimicrobial activity against methicillin-sensitive Staphylococcus aureus ATCC 29213; assay type: functional; how it was run: as §1
Bacillus subtilis = experiment: Antimicrobial activity against wild type Bacillus subtilis MB964; assay type: functional; how it was run: as §1
Haemophilus influenzae = experiment: Antimicrobial activity against ampicillin, quinoline and macrolide-sensitive Haemophilus influenzae MB4572; assay type: functional; how it was run: as §1
Escherichia coli = experiment: Antimicrobial activity against wild type Escherichia coli MB2884; assay type: functional; how it was run: as §1
Candida albicans = experiment: Antimicrobial activity against wild type Candida albicans MY1055; assay type: functional; how it was run: as §1
Staphylococcus aureus [7] = experiment: Antimicrobial activity against Staphylococcus aureus RN450 carrying plasmid S1-782B bearing antisense […] RNA assessed as zone size at 500 ug/ml by two-plate differential sensitivity assay; assay type: functional; conditions: read-out: IZ
How it was run: (§2)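 The S. aureus RN450 strains carry plasmid S1-782B, either with rpsD antisense RNA or with empty vector (control). Overnight cultures are grown in Miller's LB with 34 µg/mL chloramphenicol at 37 °C, 220 rpm, for 18–20 h. They are seeded 1:1000 of OD 3.0 into LB agar with 0.2% glucose and 15 µg/mL chloramphenicol; 12 mM xylose is added for the antisense strain only. Samples go into wells at 2-fold dilutions from 500 to 31.25 µg/mL. Zones are read after 18 h at 37 °C.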

Staphylococcus aureus [8] = experiment: Antimicrobial activity against Staphylococcus aureus RN450 assessed as zone size at 500 ug/ml by two-plate differential sensitivity assay; assay type: functional; conditions: read-out: IZ; how it was run: as §2
Staphylococcus aureus [9] = experiment: Antimicrobial activity against Staphylococcus aureus RN450 carrying plasmid S1-782B bearing antisense […] RNA assessed as zone size at 31.25 ug/ml by two-plate differential sensitivity assay; assay type: functional; conditions: read-out: IZ; how it was run: as §2
Staphylococcus aureus [10] = experiment: Antimicrobial activity against Staphylococcus aureus RN450 assessed as zone size at 31.25 ug/ml by two-plate differential sensitivity assay; assay type: functional, organism-based; how it was run: as §2

For `Cc1cc(O)c2c(c1)C(=O)C1=C(C2=O)[C@@H](O)[C@@H](O)[C@@H](O)C1` [PLEOSPORONE], the IC50 (Staphylococcus aureus [1]) was 6 µg/mL (≈ 20.7 µM).
With `Cc1cc(O)c2c(c1)C(=O)c1c(cc(C)c([C@H]3C[C@@H](O)C4=C(C(=O)C5=C(C4=O)[C@@H](O)CC[C@@H]5O)[C@H]3O)c1O)C2=O` [PHAEOSPHENONE] the MIC (Enterococcus faecalis) was 64 µg/mL (≈ 117 µM), the MIC (Streptococcus pneumoniae [2]) was 8 µg/mL (≈ 14.6 µM) and the MIC (Streptococcus pneumoniae [3]) was 64 µg/mL (≈ 117 µM). The MIC (Staphylococcus aureus [4]) was > 64 µg/mL, the MIC (Staphylococcus aureus [5]) was 64 µg/mL (≈ 117 µM) and the MIC80 (Staphylococcus aureus [5]) was 32 µg/mL (≈ 58.6 µM). The MIC (Staphylococcus aureus [6]) was 32 µg/mL (≈ 58.6 µM), the MIC80 (Staphylococcus aureus [6]) was 16 µg/mL (≈ 29.3 µM) and the MIC (Bacillus subtilis) was 16 µg/mL (≈ 29.3 µM). The MIC (Haemophilus influenzae) was > 64 µg/mL, the MIC (Escherichia coli) was > 64 µg/mL and the MIC (Candida albicans) was 8 µg/mL (≈ 14.6 µM). It also gave a zone of inhibition at 500 µg/mL (Staphylococcus aureus [7]) of 16 mm, a zone of inhibition at 500 µg/mL (Staphylococcus aureus [8]) of 11.8 mm and a zone of inhibition at 31.25 µg/mL (Staphylococcus aureus [9]) of 7 mm. The Activity (Staphylococcus aureus [10]) was “inactive”.
